Measured values published in ChEMBL document CHEMBL3352728, “Synthesis and biological evaluation of 1,2,3-triazole linked aminocombretastatin conjugates as mitochondrial mediated apoptosis inducers” (Bioorg Med Chem, 2014).
Activity calls are given as the source filed them. The rule behind the calls is not given here.

Columns and labels:
[1] = test system: A549; assay: Induction of apoptosis in human A549 cells assessed as chromatin condensation at 25 nM incubated for 48 hrs by Hoechst staining based fluorescent microscopy; assay type: functional, cell-based
In short: (§1)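 A549 cells, 10,000 per coverslip, cultured 24 h, then exposed to 25 nM for 48 h. Stained with Hoechst 33258 (0.5 mg/mL) for 30 min at 37 °C and washed in PBS. Random fields imaged by fluorescence microscopy and scored qualitatively for chromatin condensation, nuclear fragmentation and apoptotic bodies.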

[2] = test system: A549; assay: Induction of apoptosis in human A549 cells assessed as nuclear fragmentation at 25 nM incubated for 48 hrs by Hoechst staining based fluorescent microscopy; assay type: functional, cell-based; in short: as §1
[3] = test system: HeLa; assay: Cytotoxicity against human HeLa cells after 48 hrs by MTT assay; assay type: functional, cell-based
In short: (§2)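 MTT assay. Cells seeded at 1×10^4 per well in DMEM with 10% FBS and grown 24 h at 37 °C under CO2. Compounds diluted in medium, vehicle control included, 48 h exposure. MTT (5 mg/mL stock) added for 4 h, formazan dissolved in DMSO, absorbance read at 570 nm. IC50 taken as the average of three independent experiments.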

[4] = test system: A549; assay: Cytotoxicity against human A549 cells after 48 hrs by MTT assay; assay type: functional, cell-based; settings: A549, 48 h; in short: as §2
[5] = test system: A549; assay: Induction of apoptosis in human A549 cells assessed as caspase-3 activation at 50 nM incubated for 48 hrs by ELISA method; assay type: functional
In short: (§3)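 A549 cells treated 48 h at 25 or 50 nM, with CA-4 at 50 nM as reference. Cells pelleted, PBS-washed, lysed 15 min and centrifuged. Supernatant assayed with a colorimetric caspase-3 kit. Mean ± SD from two experiments, each in triplicate.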

[6] = test system: A549; assay: Induction of mitochondrial membrane potential loss in human A549 cells at 25 nM incubated for 48 hrs by JC1 dye staining based fluorescence assay; assay type: functional, cell-based
In short: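 A549 cells exposed to 25 nM for 48 h, then loaded with JC-1 for 20 min at 37 °C. JC-1 green monomer emission (525 nm) compared with red aggregate emission (590 nm) to read depolarization. CA-4 at 25 nM included.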

[7] = test system: A549; assay: Induction of ROS generation in human A549 cells at 25 nM incubated for 48 hrs by DCFH-DA staining based fluorescence assay; assay type: functional, cell-based
In short: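 A549 cells exposed to 25 nM for 48 h, then loaded with 5 μM DCFH-DA for 30 min at 37 °C. DCF fluorescence read at ex 485/em 530 nm. CA-4 at 25 nM run in parallel.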

[8] = molecular target: T1, Tubulin (Homo sapiens) (UniProt P68371+Q9H4B7+P0DPH7+P68366+Q13509+Q71U36+P04350+Q3ZCM7+P07437+P68363+Q9BQE3+Q6PEY2+Q13885+Q9BVA1+Q9BUF5); assay: Binding affinity to tubulin (unknown origin) incubated for 60 mins by colchicine competition assay; assay type: protein-complex assay
In short: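 Tubulin (3 μM) incubated with test agents (5, 10, 15, 20 μM) with and without 3 μM colchicine in 30 mM Tris buffer, 60 min at 37 °C. Tubulin–colchicine fluorescence read at ex 350/em 435 nm. Compound-alone signal subtracted from the compound+colchicine signal, Tris blank subtracted, values normalized to DMSO control. CA-4 positive control, taxol negative control.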

[9] = test system: A549; assay: Induction of cell cycle arrest in human A549 cells assessed as accumulation at G0/G1 phase at 50 nM after 48 hrs by propidium iodide staining based flow cytometry (reference value: 87.75%); assay type: functional
[10] = molecular target: Tubulin; assay: Inhibition of tubulin (unknown origin) polymerization incubated for 1 hr by fluorescence assay; assay type: protein-complex assay, Homo sapiens
[11] = test system: A549; assay: Induction of microtubule network disruption in human A549 cells at 25 nM incubated for 48 hrs by immunohistochemistry; assay type: cell-based
In short: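 A549 cells on glass coverslips exposed to 25 nM for 48 h, with CA-4 at 25 nM in parallel. Fixed in 3% paraformaldehyde/0.02% glutaraldehyde and permeabilized in methanol overnight at 4 °C. Blocked with 1% BSA, stained with mouse anti-tubulin primary and FITC-labelled anti-mouse IgG, and examined by fluorescence microscopy for microtubule network integrity.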

[12] = test system: A549; assay: Induction of cell cycle arrest in human A549 cells assessed as accumulation at S phase at 50 nM after 48 hrs by propidium iodide staining based flow cytometry (reference value: 4.69%); assay type: functional
[13] = test system: A549; assay: Induction of DNA fragmentation in human A549 cells at 25 nM incubated for 48 hrs by agarose gel electrophoresis method; assay type: functional, cell-based
In short: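 A549 cells (1×10^6) plated for 24 h, then exposed to 25 nM for 48 h. Cells pelleted and lysed. Lysate treated with SDS and RNase A for 2 h at 56 °C, then proteinase K for 2 h at 37 °C. DNA precipitated with ammonium acetate and cold ethanol, redissolved in TE buffer, and laddering run on 2% agarose gel.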

[14] = test system: A549; assay: Induction of cell cycle arrest in human A549 cells assessed as accumulation at G2/M phase at 50 nM after 48 hrs by propidium iodide staining based flow cytometry (reference value: 6.15%); assay type: functional
[15] = test system: A549; assay: Induction of cell cycle arrest in human A549 cells assessed as accumulation at G2/M phase at 25 nM after 48 hrs by propidium iodide staining based flow cytometry (reference value: 6.15%); assay type: functional
[16] = test system: A549; assay: Induction of cell cycle arrest in human A549 cells assessed as accumulation at S phase at 25 nM after 48 hrs by propidium iodide staining based flow cytometry (reference value: 4.69%); assay type: functional
[17] = test system: HepG2; assay: Cytotoxicity against human HepG2 cells after 48 hrs by MTT assay; assay type: functional, cell-based; settings: HepG2, 48 h; in short: as §2
[18] = test system: A549; assay: Induction of apoptosis in human A549 cells assessed as caspase-3 activation at 25 nM incubated for 48 hrs by ELISA method; assay type: functional; in short: as §3
[19] = test system: ACHN; assay: Cytotoxicity against human ACHN cells after 48 hrs by MTT assay; assay type: functional, cell-based; in short: as §2
[20] = molecular target: T1, Tubulin (Homo sapiens); assay: Inhibition of tubulin (unknown origin) polymerization at 3 uM incubated for 1 hr by fluorescence assay; assay type: protein-complex assay
In short: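 Fluorescence-reporter tubulin polymerization kit. PEM buffer with […], compounds at 3 μM final concentration. Fluorescence followed at ex 360/em 420 nm for 1 h at 37 °C. CA-4 positive control. Mean ± SD from two experiments, each in triplicate.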

[21] = test system: A549; assay: Induction of cell cycle arrest in human A549 cells assessed as accumulation at subG1 phase at 25 nM after 48 hrs by propidium iodide staining based flow cytometry (reference value: 1.41%); assay type: functional
[22] = test system: MCF7; assay: Cytotoxicity against human MCF7 cells after 48 hrs by MTT assay; assay type: functional, cell-based; settings: MCF7, 48 h; in short: as §2
[23] = test system: A549; assay: Induction of cell cycle arrest in human A549 cells assessed as accumulation at subG1 phase at 50 nM after 48 hrs by propidium iodide staining based flow cytometry (reference value: 1.41%); assay type: functional
[24] = test system: A549; assay: Induction of apoptosis in human A549 cells assessed as apoptotic bodies level at 25 nM incubated for 48 hrs by Hoechst staining based fluorescent microscopy; assay type: functional, cell-based; in short: as §1
[25] = test system: A549; assay: Induction of cell cycle arrest in human A549 cells assessed as accumulation at G0/G1 phase at 25 nM after 48 hrs by propidium iodide staining based flow cytometry (reference value: 87.75%); assay type: functional

COc1ccc(Cn2cc(C(=O)Nc3cc(/C=C\c4cc(OC)c(OC)c(OC)c4)cc(OC)c3OC)nn2)cc1
Activity [1]: Active | Activity [2]: Active | IC50 [3]: 81 nM | IC50 [4]: 44 nM | fold change (FC) [5]: 3 | Activity [6]: Active | Activity [7]: Active | Activity [8]: Active | Activity [9]: 62.01% | IC50 [10]: 950 nM | Activity [11]: Active | Activity [12]: 7.9% | Activity [13]: Active | Activity [14]: 26.63% | Activity [15]: 21.37% | Activity [16]: 7.84% | IC50 [17]: 98 nM | fold change (FC) [18]: 3 | IC50 [19]: 1700 nM | inhibition [20]: 70.9% | Activity [21]: 1.2% | IC50 [22]: 818 nM | Activity [23]: 3.46% | Activity [24]: Active | Activity [25]: 69.59%
